ChEMBL document CHEMBL4004787, “Polyoxygenated Cyclohexenes and Other Constituents of Cleistochlamys kirkii Leaves” (J Nat Prod, 2017)
The source made the active and inactive calls. The rule behind the calls is not given here.

Legend:
HEK293 = test: Growth inhibition of HEK293 cells after 72 hrs by PrestoBlue staining based fluorescence assay; assay type: cell-based; settings: Homo sapiens, HEK293, 72 h
In short: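 HEK293 cytotoxicity IC50s: percent inhibition plotted against log dose and fitted by nonlinear regression (variable slope). Experiments run in triplicate (n = 3).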

[1] = Selectivity index, ratio of IC50 for HEK293 cells to IC50 for chloroquine-sensitive Plasmodium falciparum 3D7 infected in human RBC; assay type: toxicity; settings: HEK293 cells versus Plasmodium falciparum 3D7 in human RBC, read-out: Ratio IC50
In short: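 Selectivity index computed as the HEK293 IC50 divided by the P. falciparum 3D7 IC50, compared against puromycin as a nonselective standard.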

Plasmodium falciparum [2] = test: Growth inhibition of chloroquine-sensitive Plasmodium falciparum 3D7 infected in human RBC at 40 uM after 72 hrs by DAPI staining based confocal microscopic method relative to control; assay type: functional; settings: 3D7, 72 h, read-out: GI
MDA-MB-231 = test: Growth inhibition of human MDA-MB-231 cells after 72 hrs by alamar blue assay; assay type: functional, cell-based; settings: MDA-MB-231, 72 h
In short: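 MDA-MB-231 cells grown in DMEM with 10% FBS, 2 mM L-glutamine, penicillin and streptomycin at 37 °C, 5% CO2. Seeded at 10 000 cells/well, preincubated 24 h, then exposed to 100−0.1 μg/mL for 72 h; vehicle 0.1% or 1.0% DMSO. Alamar Blue read by absorbance at 570 nm (600 nm reference). Six replicates, expressed as % of vehicle control.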

Krebs2 = test: Inhibition of cap/HCV-mediated translation in mouse Krebs2 cell free extract expressing FF/HCV/IRES-Ren mRNA reporter transcript assessed as reduction in luciferase production at 20 uM after 60 mins; assay type: functional
In short: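 Krebs-2 in vitro translation extracts programmed with bicistronic firefly-HCV IRES-Renilla luciferase mRNA. Compounds at 10 mM DMSO stock, diluted to 200 μM in water before addition. Reactions incubated 60 min at 30 °C, then both luciferase activities read. Firefly signal reports cap-dependent translation; Renilla signal reports HCV IRES translation.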

Plasmodium falciparum [3] = test: Antimalarial activity against chloroquine-sensitive Plasmodium falciparum 3D7 infected in human RBC after 72 hrs by DAPI staining based confocal microscopic method; assay type: functional; settings: 3D7, 72 h
In short: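 Triplicate runs, n = 3. Percent inhibition plotted against log dose, and IC50 fitted by nonlinear regression with variable slope. An initial single-point screen was run at 20 μM final concentration.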

Plasmodium falciparum [4] = test: Growth inhibition of chloroquine-sensitive Plasmodium falciparum 3D7 infected in human RBC at 20 uM after 72 hrs by DAPI staining based confocal microscopic method relative to control; assay type: functional; settings: 3D7, 72 h, read-out: GI
Plasmodium falciparum [5] = test: Antimalarial activity against chloroquine-resistant Plasmodium falciparum Dd2 infected in human RBC after 72 hrs by DAPI staining based confocal microscopic method; assay type: functional; settings: Dd2, 72 h
In short: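 Triplicate runs, n = 3. Percent inhibition plotted against log dose, and IC50 fitted by nonlinear regression with variable slope. […] An initial single-point screen was run at 20 μM final concentration.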

[6] = Growth inhibition of HEK293 cells at 20 uM after 72 hrs by PrestoBlue staining based fluorescence assay relative to control; assay type: cell-based; settings: human, read-out: GI
[7] = Selectivity index, ratio of growth inhibitory effect against HEK293 cells at 20 uM to IC50 for chloroquine-sensitive Plasmodium falciparum 3D7 infected in human RBC; assay type: toxicity, cell-based; settings: HEK293 cells versus Plasmodium falciparum 3D7 in human RBC, read-out: Selectivity Index
Plasmodium falciparum [8] = test: Growth inhibition of chloroquine-resistant Plasmodium falciparum Dd2 infected in human RBC at 40 uM after 72 hrs by DAPI staining based confocal microscopic method relative to control; assay type: functional; settings: Dd2, 72 h, read-out: GI
In short: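 Percentage growth inhibition was read at 40 μM, a single concentration. The value is the mean of at least two independent measurements.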

[9] = Growth inhibition of HEK293 cells at 40 uM after 72 hrs by PrestoBlue staining based fluorescence assay relative to control; assay type: cell-based; settings: human, read-out: GI

IC50 (MDA-MB-231) | SMILES | inhibition of growth at 40 µM (Plasmodium falciparum [2]) | inhibition (Krebs2) | IC50 (Plasmodium falciparum [3]) | further results
 | COc1ccc2nc3cc(Cl)ccc3c(Nc3cc(CN4CCCC4)c(O)c(CN4CCCC4)c3)c2n1 [PYRONARIDINE] |  |  |  | IC50 (HEK293): 1800 nM; selectivity ratio [1]: 494
240 nM | O=C1C=C/C(=C/[C@@H](O)COC(=O)c2ccccc2)O1 | 92% |  |  | 
2100 nM | CC(=O)O[C@@H]1C=C[C@@H](OC(=O)c2ccccc2)[C@@](O)(COC(=O)c2ccccc2)[C@H]1OC(C)=O | 99% | inactive |  | 
 | CC(=O)O[C@H](OC(=O)c1ccccc1)[C@@]12C=C[C@@H](c3ccc(C=O)cc31)[C@H](O)[C@H]2OC(C)=O | 98% |  |  | 
120 nM | CC(=O)O[C@H]1C=C[C@H](Cl)[C@@](O)(COC(=O)c2ccccc2)[C@@H]1O | 72% | inactive |  | 
 | COc1ccc(C[C@H](N)C(=O)N[C@H]2[C@@H](O)[C@H](n3cnc4c(N(C)C)ncnc43)O[C@@H]2CO)cc1 [PUROMYCIN] |  |  | 23 nM | selectivity ratio [1]: 15.9
 | CCc1nc(N)nc(N)c1-c1ccc(Cl)cc1 [PYRIMETHAMINE] |  |  |  | IC50 (HEK293): 4200 nM
 | C[C@H]1[C@@H](O)O[C@@H]2O[C@@]3(C)CC[C@H]4[C@H](C)CC[C@@H]1[C@@]24OO3 [ARTENIMOL] |  |  | 0.11 nM | IC50 (Plasmodium falciparum [5]): 0.15 nM; inhibition at 72 h, 20 µM [6]: 50%; selectivity ratio at 20 µM [7]: > 22
2700 nM | CC(=O)O[C@H]1C=C[C@H](O)[C@@](O)(COC(=O)c2ccccc2)[C@@H]1OC(C)=O | 54% | inactive |  | 
8200 nM | O=Cc1cccc(O)c1 [3-HYDROXYBENZALDEHYDE] | 25% | inactive |  | 
 | CC(=O)O[C@H](/C=C1/C=CC(=O)O1)COC(=O)c1ccccc1 |  | inactive | 6670 nM | inhibition of growth at 20 µM (Plasmodium falciparum [4]): ≥ 90%; inhibition of growth at 40 µM (Plasmodium falciparum [8]): 100%; inhibition at 72 h, 40 µM [9]: 100%
90 nM | O=C(OCc1cc(O)ccc1O)c1ccccc1 | 67% |  |  | 
 | CC(=O)OC[C@]1(O)[C@H](OC(=O)c2ccccc2)C=C[C@@H](OC(C)=O)[C@@H]1O |  | inactive |  | 
 | C[C@H]1[C@H](OC(=O)CCC(=O)O)O[C@@H]2O[C@@]3(C)CC[C@H]4[C@H](C)CC[C@@H]1[C@@]24OO3 [ARTESUNATE] |  |  | 0.48 nM | inhibition at 72 h, 20 µM [6]: 75%; selectivity ratio at 20 µM [7]: > 22
450 nM | CC(=O)O[C@H]1C=C[C@H](Cl)[C@](O)(COC(=O)c2ccccc2)[C@@H]1O | 95% | inactive |  | 

SMILES | IC50 (MDA-MB-231) | inhibition of growth at 40 µM (Plasmodium falciparum [2]) | inhibition (Krebs2) | IC50 (Plasmodium falciparum [3]) | further results
CC(=O)OC(OC(=O)c1ccccc1)C1=CC=C[C@H](O)[C@H]1OC(C)=O (stereo partly drawn) | 290 nM |  |  | 1200 nM | inhibition of growth at 20 µM (Plasmodium falciparum [4]): ≥ 90%; IC50 (Plasmodium falciparum [5]): 2200 nM; IC50 (HEK293): 3600 nM; selectivity ratio [1]: 3
CC(=O)O[C@@H]1C=C[C@H](O)[C@@H](O)/C1=C/OC(=O)c1ccccc1 | 30 nM |  | inactive | 200 nM | inhibition of growth at 20 µM (Plasmodium falciparum [4]): ≥ 90%; IC50 (Plasmodium falciparum [5]): 480 nM; IC50 (HEK293): 2700 nM; selectivity ratio [1]: 14
CC(=O)O[C@@H]1C=C[C@H](O)[C@@H](OC(C)=O)/C1=C/OC(=O)c1ccccc1 | 290 nM |  | inactive | 620 nM | inhibition of growth at 20 µM (Plasmodium falciparum [4]): ≥ 90%; IC50 (Plasmodium falciparum [5]): 3400 nM; IC50 (HEK293): 2400 nM; selectivity ratio [1]: 4
